# Data reported in ChEMBL document CHEMBL3120063, “Identification of chromomoric acid C-I as an Nrf2 activator in Chromolaena odorata” (J Nat Prod, 2014).
# The source made the active and inactive calls. The rule behind the calls is not given here.
# What was measured:
# [1] = target: T1, Nuclear factor erythroid 2-related factor 2 (Homo sapiens) (UniProt Q16236); assay: Activation of Nrf2 (unknown origin) expressed in CHO-ARE luc cells at 10 to 30 uM after 18 hrs by luciferase reporter gene assay; assay type: cell-based
# T1 sequence (whole entry): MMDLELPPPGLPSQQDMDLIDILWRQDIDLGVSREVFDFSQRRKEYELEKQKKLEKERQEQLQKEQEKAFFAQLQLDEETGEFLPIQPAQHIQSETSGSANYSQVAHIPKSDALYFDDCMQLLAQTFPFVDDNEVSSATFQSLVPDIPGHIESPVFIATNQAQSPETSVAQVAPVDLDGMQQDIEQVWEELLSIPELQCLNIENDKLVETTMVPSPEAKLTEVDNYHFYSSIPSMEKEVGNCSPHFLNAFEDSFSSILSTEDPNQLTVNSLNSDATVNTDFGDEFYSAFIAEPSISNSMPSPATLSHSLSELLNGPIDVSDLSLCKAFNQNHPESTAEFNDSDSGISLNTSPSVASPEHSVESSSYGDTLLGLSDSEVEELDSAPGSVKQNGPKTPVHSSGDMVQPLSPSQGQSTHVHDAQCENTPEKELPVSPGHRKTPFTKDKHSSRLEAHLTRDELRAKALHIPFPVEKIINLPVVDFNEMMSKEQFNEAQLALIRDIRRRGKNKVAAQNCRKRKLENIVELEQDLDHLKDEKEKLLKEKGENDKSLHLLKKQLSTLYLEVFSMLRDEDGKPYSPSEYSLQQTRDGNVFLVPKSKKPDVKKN
# Method in brief: (§1)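 CHO-ARE-Luc cells, kept in DMEM with 10% FCS, 2 mM glutamine and 4 μg/mL puromycin, were exposed to test agents for 18 h. 0.1% DMSO served as vehicle and 100 nM CDDO-IM as positive control. Luciferase was normalized to cell count (Cell Tracker Green CMFDA) and expressed as fold of DMSO control. Three independent experiments, means + SD. CD = concentration doubling the vehicle response.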
# [2] = system: HEK293; assay: Inhibition of NF-kappaB (unknown origin) expressed in HEK293 cells co-expressing luc gene at 30 uM after 30 mins by luciferase reporter gene assay; assay type: cell-based; conditions: Homo sapiens
# Method in brief: (§2)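 HEK293/NF-κB-luc cells were stained 1 h with 2 μM Cell Tracker Green CMFDA, seeded at 4×10⁴ cells/well overnight, and pretreated 30 min with compound, 0.1% DMSO, or 5 μM parthenolide (positive control). They were then stimulated with 2 ng/mL TNF-α for 4 h and lysed; luminescence (NF-κB) and fluorescence (cell count) were read. n = 3.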
# [3] = target: T1, Nuclear factor erythroid 2-related factor 2 (Homo sapiens); assay: Activation of Nrf2 (unknown origin) expressed in CHO-ARE luc cells at 5.2 uM after 18 hrs by luciferase reporter gene assay relative to vehicle-treated control; assay type: cell-based; method in brief: as §1
# [4] = system: VSMC; assay: Antiproliferative activity against human VSMC assessed as inhibition of PDGF-induced cell proliferation at 5 uM incubated for 30 mins prior to PDGF challenge measured after 48 hrs by resazurin-mediated fluorescence assay in presence of protoporphyrin 9; assay type: functional
# Method in brief: (§3)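 Quiescent (serum-starved) VSMC were pretreated 30 min with 0.1% DMSO, compound, or 10 μM tin protoporphyrin IX (HO-1 inhibitor) as indicated, then stimulated 48 h with 20 ng/mL PDGF. After a PBS wash, cells were given 10 μg/mL resazurin in serum-free medium for 45 min; resorufin fluorescence read at ex 535/em 590 nm. Three independent experiments.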
# [5] = target: T1, Nuclear factor erythroid 2-related factor 2 (Homo sapiens); assay: Activation of Nrf2 (unknown origin) expressed in CHO-ARE luc cells at 10 uM after 18 hrs by luciferase reporter gene assay; assay type: cell-based; method in brief: as §1
# [6] = target: T2, Nuclear factor erythroid 2-related factor 2 (Mus musculus) (UniProt Q60795); assay: Activation of Nrf2 in wild type mouse embryonic fibroblasts assessed as induction of HO-1expression after 18 hrs by immunoblotting analysis
# T2 sequence (whole entry): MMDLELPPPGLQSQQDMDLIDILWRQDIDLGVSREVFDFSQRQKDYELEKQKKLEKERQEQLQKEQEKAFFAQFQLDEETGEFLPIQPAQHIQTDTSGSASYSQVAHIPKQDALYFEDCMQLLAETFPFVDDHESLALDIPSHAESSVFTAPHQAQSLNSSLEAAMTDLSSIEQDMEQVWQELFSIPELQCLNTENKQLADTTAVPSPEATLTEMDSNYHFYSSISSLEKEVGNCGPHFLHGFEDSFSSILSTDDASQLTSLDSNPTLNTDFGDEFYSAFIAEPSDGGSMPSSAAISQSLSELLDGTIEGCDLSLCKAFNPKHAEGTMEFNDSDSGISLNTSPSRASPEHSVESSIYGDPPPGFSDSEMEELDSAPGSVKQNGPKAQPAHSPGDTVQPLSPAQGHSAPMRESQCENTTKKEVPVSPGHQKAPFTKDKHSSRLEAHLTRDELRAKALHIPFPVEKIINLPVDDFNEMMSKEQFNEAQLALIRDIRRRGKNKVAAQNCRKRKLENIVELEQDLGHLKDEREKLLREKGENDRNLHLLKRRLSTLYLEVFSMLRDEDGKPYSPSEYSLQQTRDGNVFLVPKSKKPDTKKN
# Method in brief: (§4)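 MEF (WT and isogenic Nrf2−/−) or VSMC were seeded at (3–4) × 10⁵ cells/well and treated next day with 0.1% DMSO or compound for 18 h. Total lysates were run on SDS-PAGE and immunoblotted for HO-1, with actin as loading control. HO-1/actin by densitometry relative to vehicle (set at 1). Three independent experiments.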
# [7] = system: VSMC; assay: Antiproliferative activity against human VSMC assessed as inhibition of PDGF-induced cell proliferation at 2 to 5 uM incubated for 30 mins prior to PDGF challenge measured after 48 hrs by resazurin-mediated fluorescence assay; assay type: functional; method in brief: as §3
# [8] = Inhibition of NF-kappaB (unknown origin) expressed in HEK293 cells co-expressing luc gene after 30 mins by luciferase reporter gene assay; assay type: cell-based; conditions: Homo sapiens, HEK293, 0.5 h; method in brief: as §2
# [9] = target: T1, Nuclear factor erythroid 2-related factor 2 (Homo sapiens); assay: Activation of Nrf2 (unknown origin) expressed in CHO-ARE-Luc cells after 18 hrs by luciferase reporter gene assay in presence of GSH; assay type: cell-based
# Method in brief: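 ARE-luciferase assay in CHO-ARE-Luc cells with the medium supplemented with 2 mM glutathione before compound addition. Luciferase read 18 h later, normalized to cell count and given as fold of 0.1% DMSO control. CDDO-IM 100 nM as positive control. Three independent experiments.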
# [10] = target: T1, Nuclear factor erythroid 2-related factor 2 (Homo sapiens); assay: Activation of Nrf2 in human VSMC assessed as induction of HO-1 expression at 3 uM after 18 hrs by immunoblotting analysis; method in brief: as §4
# [11] = Cytotoxicity against human VSMC at 2 to 5 uM after 48 hrs by LDH assay
# Method in brief: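 Quiescent VSMC were treated with compound for 48 h. LDH release, measured with a nonradioactive CytoTox kit, was taken as readout of membrane integrity. Three independent experiments, 0.1% DMSO vehicle.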
# [12] = target: T2, Nuclear factor erythroid 2-related factor 2 (Mus musculus); assay: Activation of Nrf2 in mouse Nrf2 deficient embryonic fibroblasts assessed as induction of HO-1expression at 10 uM after 18 hrs by immunoblotting analysis; method in brief: as §4
# [13] = target: T1, Nuclear factor erythroid 2-related factor 2 (Homo sapiens); assay: Activation of Nrf2 (unknown origin) expressed in CHO-ARE-Luc cells after 18 hrs by luciferase reporter gene assay; assay type: cell-based; method in brief: as §1
structure (smiles),measurement,setting,value
COc1ccc(-c2oc3cc(O)cc(O)c3c(=O)c2O)cc1,Activity,[1],inactive
COc1ccc([C@@H]2CC(=O)c3c(O)cc(O)cc3O2)cc1O,Activity,[1],inactive
CC/C=C\C[C@H]1C(=O)C=C[C@@H]1CCCCCCCC(=O)O,inhibition,[2],Active
COc1ccc([C@@H]2CC(=O)c3c(cc(OC)c(OC)c3O)O2)cc1OC,Activity,[1],inactive
O=c1c(O)c(-c2ccc(O)cc2)oc2cc(O)cc(O)c12,Activity,[1],inactive
COc1ccc(-c2cc(=O)c3c(O)cc(O)cc3o2)cc1,Activity,[1],inactive
O=C1C[C@@H](c2ccc(O)cc2)Oc2cc(O)cc(O)c21,Activity,[1],inactive
CC/C=C\CC1C(=O)C=C/C1=C\CCCCCCC(=O)O (stereo not drawn),inhibition,[2],Active
COc1ccc(-c2oc3cc(O)c(OC)c(O)c3c(=O)c2O)cc1,Activity,[1],inactive
CC/C=C\C=C1\C(=O)C=C[C@@H]1CCCCCCCC(=O)O,fold change (FC),[3],2
same,Activity,[4],inactive
same,Activity,[5],Active
same,Activity,[6],Dose-dependent effect
same,inhibition,[7],Active
same,IC50,[8],6.9 µM
same,Activity,[9],inactive
same,Activity,[10],Active
same,Activity,[11],Non-toxic
same,Activity,[12],Active
COc1cc(O)c2c(c1)O[C@H](c1ccc(O)cc1)[C@@H](O)C2=O,Activity,[1],inactive
CC/C=C\CC1C(=O)C=C/C1=C/CCCCCCC(=O)O (stereo not drawn),inhibition,[2],Active
CCCCC/C=C/C=C1/C(=O)C=C[C@@H]1C/C=C\CCCC(=O)O,Activity,[13],Dose-dependent effect
CC/C=C\C=C1/C(=O)C=C[C@@H]1CCCCCCCC(=O)O,inhibition,[2],Active
COc1ccc([C@@H]2CC(=O)c3c(cc(O)c(OC)c3O)O2)cc1O,Activity,[1],inactive
COc1ccc(-c2cc(=O)c3c(O)c(OC)c(O)cc3o2)cc1,Activity,[1],inactive
COc1ccc(-c2cc(=O)c3c(OC)c(OC)c(OC)cc3o2)cc1,Activity,[1],inactive
COc1ccc(-c2cc(=O)c3c(O)c(OC)c(OC)cc3o2)cc1,Activity,[1],inactive
COc1cc(O)c2c(=O)c(O)c(-c3ccc(OC)c(O)c3)oc2c1,Activity,[1],inactive
